Assay outcomes as filed in PubChem BioAssay.
Rows were chosen to be rich in hits. Some 2.7% of all compounds tested hit in one or more screens of this group.
SIAE primary: human SIAE inhibition, primary screen; Q9HAT2; inhibition, % at 9.66 µM; 0.69% of 370,000 active; SIAE FP-Rh probe binding, fluorescence polarization;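 active = inhibition above a cutoff: mean of compounds within the control limits plus 3 SD of those, cut at about 17% in these data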;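 also: 0% = plate median of compound wells and 100% = probe without SIAE protein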
PRMT1 inh: inhibitors of human PRMT1; recombinant PRMT1, activity-based probe fluorescence polarization; inhibition, % at 2.79 µM; 1.3% of 370,000 active; Q99873;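 active = inhibition above about 21% made by adding two undisclosed values, limit read from the data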
Target sequence (Q99873 whole entry, looked up): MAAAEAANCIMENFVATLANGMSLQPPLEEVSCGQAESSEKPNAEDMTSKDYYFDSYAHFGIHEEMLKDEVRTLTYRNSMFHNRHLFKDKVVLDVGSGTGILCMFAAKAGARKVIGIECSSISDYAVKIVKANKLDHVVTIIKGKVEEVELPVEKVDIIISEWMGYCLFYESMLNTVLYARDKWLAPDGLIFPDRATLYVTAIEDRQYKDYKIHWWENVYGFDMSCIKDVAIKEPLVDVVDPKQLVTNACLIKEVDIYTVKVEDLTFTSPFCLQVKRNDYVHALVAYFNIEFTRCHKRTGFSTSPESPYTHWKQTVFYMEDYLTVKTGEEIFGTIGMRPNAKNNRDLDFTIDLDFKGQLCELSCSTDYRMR
ABHD4 inh: ABHD4 (mouse) inhibition, primary FP screen; 0.54% of 370,000 active; purified mABHD4, FP-Rh probe fluorescence polarization; AID 720543; Q8VD66; inhibition, % at 8.92 µM;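 active = inhibition exceeding the mean over every tested compound plus 3 SD, cut at about 30% in these data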;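 also: 0% = plate median of compound wells and 100% = S159A mutant with DMSO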
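Assay system: wild-type mouse ABHD4 protein; compound: single nominal dose of 8.92 µM, 0.89% DMSO final; schedule: 45 min + 60 min at 25 °C; measured by: FP readout, ex 525 nm / em 598 nm; evaluation: % inhibition of FP-Rh probe binding versus controls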
HTRA1 inhibitor: inhibitors of human serine peptidase HTRA1; Q92743; recombinant HTRA1, FP-rhodamine activity-based probe, fluorescence polarization; inhibition, % at 5.96 µM; 0.5% of 340,000 active; AID 504803; in the data active = inhibition above about 36%;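 also: 0% = enzyme with DMSO and 100% = wells lacking enzyme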
TCR CD3 inh: blocks the human TCR-CD3 interaction | AID 651800 | 0.37% of 360,000 active | inhibition, % at 9.4 µM | TAMRA-labeled TCR probe fluorescence, biochemical; in the data active = inhibition above about 19%;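 also: recombinant mutant TCR 2C K166C tagged with TAMRA read by polarization; 0% = receptor in buffer alone and 100% = receptor with positive control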
HTRA1 conf: HTRA1 (human) inhibition, confirmation; shares compounds with HTRA1 inhibitor; recombinant HTRA1, FP-rhodamine activity-based probe, fluorescence polarization; inhibition, % at 5.96 µM; 66% of 1,600 active;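 active = mean inhibition over three repeats above a set limit taken from the earlier primary screen, cut at about 37% in these data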;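 also: 0% = HTRA1 with DMSO and 100% = wells lacking HTRA1; inhibitors block probe binding so polarization drops and inhibition rises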
Active calls of the source: *; nt = no result shown; + = active, no number.

SMILES	SIAE primary	PRMT1 inh	ABHD4 inh	HTRA1 inhibitor	TCR CD3 inh	HTRA1 conf
Cc1cccc(NC(=O)COc2coc(CN3CCN(c4ccccc4)CC3)cc2=O)c1C	-3.1	2.1	1.7	57.1*	6.3	10.0
O=C(Oc1c(Cl)cc(Cl)c2cccnc12)c1ccco1	7.1	-5.6	16.1	59.0*	3.2	54.4*
Cc1c(Cl)cccc1Nc1n[nH]c(=S)s1	3.5	20.9	7.0	10.2	2.2	nt
COc1ccc(NC(=O)Nc2ccc3c(c2)CC(=O)N([C@H](C)CO)C[C@H](C)[C@H](CN(C)Cc2ccc(C(=O)O)cc2)O3)cc1	0.3	-3.4	-5.0	-0.7	-5.1	nt
C/C(N=Nc1nc2ccccc2s1)=N\Nc1ccccc1O	10.0	-5.9	28.0	67.6*	6.5	73.6*
O=C(N/N=C/c1coc2ccccc2c1=O)c1cn(-c2ccccc2)nc1-c1ccc(F)cc1	-9.7	0.5	-4.3	-20.1	-2.6	nt
C[C@H]1CN(S(=O)(=O)C(C)(C)C)[C@@H](CCO)/C1=C\CCO	-7.6	-0.8	-6.0	nt	-1.1	nt
CN(C)c1ccc(C=c2c3ccccc3n3c2c2ccccc2[n+]3C)cc1	17.4*	1.0	57.5*	87.4*	30.7*	89.6*
CN(C)c1ccc(NC(=O)Cn2cc3c(n2)CCCC3)cc1	3.4	0.3	4.9	43.7*	-9.4	59.4*
NS(=O)(=O)c1ccc(N/N=C/c2cn(-c3ccccc3)nc2-c2cccs2)c([N+](=O)[O-])c1	-6.5	3.6	3.6	-2.2	4.7	nt
C=CCN1C=C2C(=O)C(C)(OC(=O)CCC(=O)OC)C(=O)C(Br)=C2C=C1c1ccc(OC)cc1 (centres undefined)	nt	nt	nt	63.4*	nt	43.3*
O=C(c1cn(Cc2ccccc2)nc1-c1ccccc1)N1CCN(c2ccccn2)CC1	-1.9	0.1	-5.1	-3.9	8.4	nt
Oc1c(CN2CCCCC2)cc(COCc2ccccc2)c2cccnc12	-2.9	-3.7	13.9	64.5*	-5.8	72.4*
CN(C)CCCNc1cc(C(C)(C)C)nc2c(-c3ccc(Cl)cc3)cnn12	6.4	5.3	26.3	49.3*	-8.9	69.8*
O=c1[nH]cnc2nn(C3OC(CO)C(O)C3O)nc12 (centres undefined)	3.1	5.2	-13.2	nt	0.7	nt
Cc1ccc2c(c1)c1c(n2C)-c2[nH]ncc2CC1	20.7*	-0.5	24.6	37.0*	4.0	19.8
CCc1nc2ccc(C(=O)N3CCCCC3)cn2c1N(C)CCCc1ccccc1	2.9	-1.6	9.1	nt	1.3	nt
COC(=O)CCC(=O)OC1(C)C(=O)C2=CN(c3ccc(OC)cc3)C(c3ccc(OC)cc3)=CC2=C(Br)C1=O (centres undefined)	nt	nt	nt	52.8*	nt	62.8*
Cn1c(N)c(C(=O)COC(=O)COc2ccccc2Cl)c(=O)n(C)c1=O	-1.1	-0.7	1.9	-3.9	-2.2	nt
CCc1ccc(C(=O)/C=C2\Sc3ccccc3NC2=O)cc1	5.6	14.2	-8.8	59.5*	10.4	93.4*
COc1cccc(NC=C2C(=O)OC3(CCCCC3)OC2=O)c1	1.4	1.3	21.3	-5.7	-0.4	nt
Cc1n[nH]c(=O)c2c(NC(=O)CSc3nc4ccccc4c(=O)n3CCCO)oc(C)c12	3.5	12.0	-6.1	37.9*	-6.0	-1.6
O=C(Oc1c(Cl)cc(Cl)c2cccnc12)c1cccs1	10.0	-2.0	15.4	44.8*	-4.7	24.1
Cc1cc2c(=Cc3ccc(N(C)C)cc3)c3ccccc3n2[n+]1C	-74.1	4.0	-101.4	-20.0	-30.1	nt
Cc1cc(C)c2sc(NNC(=O)c3ccc(S(=O)(=O)N4CCc5ccccc5C4)cc3)nc2c1	-0.5	1.5	1.5	44.5*	-10.6	41.7*
SMILES	SIAE primary	PRMT1 inh	ABHD4 inh	HTRA1 inhibitor	TCR CD3 inh	HTRA1 conf
NS(=O)(=O)c1ccc2c(c1)C1C=CCC1C(C1CC=CCC1)N2 (centres undefined)	9.9	36.7*	25.6	63.9*	1.0	37.6*
CCN(CC(=O)Nc1ccc(NC(C)=O)cc1)C(=O)C1CC1	-4.7	-0.8	-1.9	3.0	-8.2	nt
CCCC1CCC2(CC1)CCC2OC(=O)Nc1ccc2c(c1)OCO2 (centres undefined)	0.3	2.1	-6.9	nt	nt	nt
CN(C)c1ccc(NC(=O)CSCc2nc3c(nnn3Cc3ccc(F)cc3)c(=O)[nH]2)cc1	nt	nt	nt	37.9*	nt	2.5
CC1=NN(c2ccc(C(=O)O)cc2)C(=O)/C1=C\c1ccc(OC(=O)c2cccs2)cc1	-5.2	6.3	12.2	38.9*	-3.1	7.0
CC(C)C(=O)NC(c1cccs1)c1cc([N+](=O)[O-])c2cccnc2c1O (centres undefined)	nt	nt	nt	37.7*	nt	36.6*
COc1ccc(OC)c(C2CC(=O)N3CN(c4ccccc4)CSC3=C2C#N)c1 (centres undefined)	7.0	6.5	0.3	-2.0	-8.6	nt
CC1Cc2ccccc2N1C(=O)CN1CCC(n2nnc3cc(C(F)(F)F)ccc32)CC1 (centres undefined)	1.8	0.6	-4.8	-10.8	-2.7	nt
CN1CCN(S(=O)(=O)c2ccc(NC(=O)c3ccccc3Cl)cc2)CC1	-1.8	5.8	-5.2	1.2	-5.1	nt
O=C1C=C(O)c2[nH]c(=O)ccc2C1=O	0.9	5.6	17.1	46.5*	9.0	13.3
O=C(NCc1ccccc1)C1Cc2c(-c3ccc4c(c3)OCO4)ccnc2O1 (centres undefined)	5.1	3.0	1.3	nt	7.4	nt
Nc1ncc(-c2ccc(F)cc2)nc1N1CCN(CCO)CC1	1.1	3.3	3.7	nt	-0.2	nt
Clc1nssc1=Nc1ccccc1	nt	nt	nt	1.5	nt	nt
O=C(Oc1c(CN2CCOCC2)cc(Cl)c2cccnc12)c1cccs1	8.7	-4.3	6.9	44.4*	-7.8	10.9
COc1ccc(N/N=C/c2c(C(=O)O)ccc3ccccc23)cc1	-2.7	1.0	20.5	8.0	5.3	nt
CC(C)CN1CCC(CN2C(=S)NC[C@@H]2Cc2ccccc2)CC1	5.5	0.4	-3.2	nt	10.2	nt
O=C(Oc1c(CN2CCOCC2)cc(Cl)c2cccnc12)c1ccccc1Cl	16.1	0.9	11.8	37.1*	-5.3	39.2*
COc1ccc(-n2nnnc2SCC(=O)c2ccc(O)c(O)c2)cc1	4.3	-1.8	24.1	45.5*	18.4	61.3*
O=C(O)c1ccccc1NCc1cccnc1	1.7	0.7	0.7	nt	0.2	nt
Cc1cc(C)c2nc(NNC(=O)c3ccc(S(=O)(=O)N4CCc5ccccc5C4)cc3)sc2c1	5.5	-7.1	6.0	51.8*	3.2	47.9*
Cc1ccc(C(=O)CCC(=O)Nc2ccccc2F)cc1	8.7	-5.0	-1.3	6.8	-3.0	nt
Cc1ccc(C(NC(=O)C(C)C)c2cc([N+](=O)[O-])c3cccnc3c2O)cc1 (centres undefined)	3.2	5.8	16.8	37.0*	-4.3	65.2*
C=CCOc1ccc(C2OC34CCCCC3C(C#N)(C#N)C2(C#N)C(=N)O4)cc1 (centres undefined)	nt	nt	nt	37.7*	nt	-3.1
